Sampled rows, rich in hits. Any-hit rate of the full collection: about 2.1%.
RanGTP-Imp inh – disruptors of Ran-importin-beta complex formation – biochemical, FRET, CFP-Ran, YFP-importin-beta, homogeneous, primary screen | cell-free CFP-Ran/YFP-importin-beta FRET ratio | inhibition, % (concentration not given with the values) | 300,000 compounds, 1.1% hits | AID 2216;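 active means more than half of the replicate wells show a fall in the fluorescence ratio signal beyond about 16%, limit read from the data, passing the limit was not always enough; inconclusive means exactly half of the replicate wells pass the set limit; inactive means fewer than half of replicates pass the limit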;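 further: 0% = DMSO wells and 100% = Ran loaded with GDP instead of GTP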
TbHK1 inh – T. brucei hexokinase 1 inhibition; 220,000 compounds, 0.11% hits; inhibition, % at 10 µM; recombinant TbHK1, G6PDH-coupled NADH A340; AID 1430;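 active means inhibition of 50% or more in the single-dose primary screen; inactive means inhibition below 50%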
Hck-Nef inh – inhibitors of human Hck kinase activated by Nef | P08631 | Recombinant Hck-YEEI plus Nef, Z-Lyte FRET kinase assay | inhibition, % at 20 µM | 220,000 compounds, 0.68% hits | AID 463187;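 active means Hck-Nef kinase inhibition above about 50%, limit read from the data; inactive means inhibition below that limit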;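 further: 0% = DMSO with Hck plus Nef and 100% = Hck alone without Nef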
Target sequence (P08631 whole entry, looked up): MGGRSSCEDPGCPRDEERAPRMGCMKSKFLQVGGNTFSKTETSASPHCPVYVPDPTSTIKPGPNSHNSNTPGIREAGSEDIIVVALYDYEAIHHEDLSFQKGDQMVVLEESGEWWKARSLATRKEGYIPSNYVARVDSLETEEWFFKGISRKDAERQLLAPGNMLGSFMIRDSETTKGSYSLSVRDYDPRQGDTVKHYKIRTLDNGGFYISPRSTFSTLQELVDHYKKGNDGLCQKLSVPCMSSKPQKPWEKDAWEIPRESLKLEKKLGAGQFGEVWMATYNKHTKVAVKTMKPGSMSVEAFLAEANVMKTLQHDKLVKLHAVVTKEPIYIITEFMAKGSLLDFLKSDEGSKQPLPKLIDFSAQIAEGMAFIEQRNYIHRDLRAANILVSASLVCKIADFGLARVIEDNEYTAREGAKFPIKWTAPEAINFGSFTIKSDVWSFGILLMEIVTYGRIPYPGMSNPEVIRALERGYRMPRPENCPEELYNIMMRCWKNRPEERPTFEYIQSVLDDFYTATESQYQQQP
p97 ATPase inh – human p97 ATPase inhibition; recombinant p97 ATPase, Kinase-Glo ATP luminescence, 3 h; 220,000 compounds, 0.42% hits; inhibition, % at 8 µM; P55072; in the data active means inhibition above about 15%;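 further: 0% = DMSO vehicle and 100% = wells lacking enzyme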
Runt-SMMHC FRET – Runt domain-CBFb-SMMHC interaction inhibition; Q01196+Q13951; Cerulean-Runt/Venus-CBFb-SMMHC FRET ratio 530/480, 1 h; inhibition, % at 20 µM; 220,000 compounds, 0.74% hits; AID 1434;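 active means mean inhibition across duplicate retests at 20 µM reaching about 50%, limit read from the data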;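 further: 0% = DMSO wells and 100% = wells with excess untagged CBFb-SMMHC; inhibitors lower the FRET ratio by blocking Runt binding to CBFb-SMMHC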
Runt-CBFb FRET – Runt domain-CBFb interaction inhibition | Cerulean-Runt/Venus-CBFb FRET ratio 530/480, 1 h | inhibition, % at 20 µM | Q01196+Q13951 | 220,000 compounds, 0.46% hits | AID 1496;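 active means inhibition over about 50% at 20 µM in the single-dose screen, limit read from the data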;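 further: 0% = DMSO wells and 100% = excess unlabeled CBFb competitor control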
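test system = Cerulean-tagged RUNX1 Runt domain (FRET donor) fusion protein | reagent = Venus-CBFb binding partner, 100 nM | incubation = protein complex preformed 1 h, compound exposure 1 h, room temperature, dark | detection = FRET fluorescence | read-out basis = loss of energy transfer signal | controls = 5 µM unlabeled CBFb as full-inhibition high control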
G6PDH counter – counter-screen for TbHK1 inhibitors: Leuconostoc G6PDH inhibition | shares compounds with TbHK1 inh | purified G6PDH, NADH absorbance, 1 h | inhibition, % at 10 µM | 210 compounds, 7% hits;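 active means at least 50% inhibition in the glucose-6-phosphate dehydrogenase coupled counterscreen; inconclusive means no clear call, values can overlap the other calls; inactive means inhibition below 50%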
TbHK1 rescreen – T. brucei hexokinase 1 inhibition, rescreen; inhibition, % at 10 µM; shares compounds with TbHK1 inh; AID 2560; recombinant TbHK1, G6PDH-coupled NADH A340 absorbance; 210 compounds, 10% hits;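 active means inhibition of at least 50% in both of the two screening runs; inconclusive means at least 50% in one run, below 50% in the other; inactive means inhibition below 50% in both runs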;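 further: 0% and 100% set by the maximum and minimum signal control wells on each plate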
An asterisk follows results filed as active; ? = inconclusive; . = no result shown; ! = a repeat was not active.

SMILES	RanGTP-Imp inh	TbHK1 inh	Hck-Nef inh	p97 ATPase inh	Runt-SMMHC FRET	Runt-CBFb FRET	G6PDH counter	TbHK1 rescreen
N#Cc1cc(Sc2ccccn2)c(Sc2ccccn2)cc1C#N	2.4	57.9*	9.2	-1.2	-0.5	2.8	-11.5	-9.3
CN(C)Cc1nc2c(c(=O)[nH]1)C1(CCCCC1)Cc1ccccc1-2	?	0.7	4.4	1.1	-1.2	-0.7	.	.
Cc1ccc(-c2nc(N)c3c(-c4ccc(C)cc4)nn(C(C)(C)C)c3n2)cc1	0.9	-10.9	0.1	7.2	-0.9	1.2	.	.
O=S1(=O)N=C(N2CCOCC2)c2ccccc21	2.9	56.9*	2.3	-4.7	0.9	-2.3	-8.6	-0.7
CC(=O)OCc1nc2ccccc2s1	?	-2.9	0.7	3.9	1.0	-0.5	.	.
CC(=O)c1ccc(NC(=O)C2CC(c3ccc(F)cc3)=NO2)cc1 (configuration not stated)	0.6	51.9*	3.5	3.2	0.5	1.1	2.2	7.6
CCN(CC)S(=O)(=O)c1ccc(C(=O)NCc2n[nH]c(=S)n2Cc2ccccc2)cc1	1.1	60.5*	7.4	2.1	-1.5	0.9	-11.7	4.6
O=C(OCCN1C(=O)c2ccccc2C1=O)c1cnccn1	-2.9	50.7*	3.8	-0.4	-2.1	-2.2	-13.1	-0.5
N#Cc1ccc(CN(c2ccncc2)S(=O)(=O)c2ccccc2)cc1	-1.0	.	.	.	.	.	.	.
O=C(NCc1cccnc1)Nc1cccc(Cl)c1Cl	4.9	.	.	.	.	.	.	.
COc1ccccc1C1CCN(C(=O)c2cccs2)CC1	-5.4	50.2*	11.3	-3.9	-2.2	-0.4	-2.8	-1.5
CC(=O)/C=C(/C)NC(Cc1c[nH]c2ccccc12)C(=O)O (configuration not stated)	0.4	50.9*!	10.9	-1.0	-4.0	-1.7	-16.7	-3.1
Cc1oc(-c2ccccc2F)nc1CSCC(=O)NCc1ccc2c(c1)OCO2	-2.3	61.0*	4.8	0.6	5.0	-0.6	-20.9	-0.4
COc1cccc(-c2cc(C(=O)Nc3ccc(N(C)C(C)=O)cc3)c3cc(Br)ccc3n2)c1	1.0	.	.	.	.	.	.	.
CC(C)(C)c1nc(SCC(=O)c2ccccc2)c2ccccc2n1	-1.4	10.1	13.1	-0.8	16.0	14.4	.	.
Cc1c(NC(=O)CC(=O)Nc2c(C)n(C)n(-c3ccccc3)c2=O)c(=O)n(-c2ccccc2)n1C	-1.3	74.2*	11.9	1.4	2.2	0.9	-4.9	4.1
COc1ccc(CNC(=O)C2CCN(C(=O)[C@@H](CC(C)C)NC(=O)OC(C)(C)C)CC2)cc1	1.4	55.8*	6.6	-2.2	19.4	-1.5	-9.1	0.7
Cc1cc2[nH]ncc2cc1NC(N)=S	0.9	5.1	-5.3	4.0	-5.0	1.2	.	.
N#C/C(=C(/O)COc1ccccc1)c1nc2ccccc2s1	-5.2	-34.1	15.6	0.7	-4.2	-1.2	.	.
COc1ccc(OC)c(C(=O)NC(CC(N)=O)c2ccc(NCCN3CCCCC3)c([N+](=O)[O-])c2)c1 (configuration not stated)	-6.6	.	.	.	.	.	.	.
O=C(NC1CCCCC1)C1CCN(S(=O)(=O)N2CCOCC2)CC1	?	58.4*	3.3	1.3	-1.5	-1.4	-12.9	1.8
CCCNc1c(NS(=O)(=O)c2cccs2)c(=O)oc2ccccc12	2.7	.	.	.	.	.	.	.
O=c1c2ccccc2sn1-c1ccccc1	3.0	80.5*	96.3*	-0.4	57.0*	32.0	-16.5	83.9*
O=C1CN(C(=O)COC(=O)CCC(=O)c2ccc3c(c2)OCCO3)c2ccccc2N1	-3.5	50.1*	6.7	-0.7	-2.9	-0.1	-5.8	-4.7
O=c1oc2ccc(NS(=O)(=O)c3cccc4cccnc34)cc2s1	-1.5	.	.	.	.	.	.	.
SMILES	RanGTP-Imp inh	TbHK1 inh	Hck-Nef inh	p97 ATPase inh	Runt-SMMHC FRET	Runt-CBFb FRET	G6PDH counter	TbHK1 rescreen
COc1cc(-c2noc(CCC(=O)Nc3cccnc3)n2)cc(OC)c1OC	5.0	54.3*	1.2	-3.8	-0.4	0.3	-8.6	1.1
Cc1ccccc1-n1sc2cc(F)ccc2c1=O	.	55.4*	-103.6	3.1	46.4	36.5	-2.1	78.6*
CN1CCN(CC(=O)Nc2ccccc2C(F)(F)F)CC1	-1.4	.	.	.	.	.	.	.
Cc1cc2oc(=O)cc(CN3CCC(C)CC3)c2cc1Cl	1.0	2.6	2.4	-0.4	-3.1	-3.7	.	.
CCc1ccc(/C=C2\Oc3cc(OS(C)(=O)=O)ccc3C2=O)cc1	2.8	-21.0	0.6	-2.1	-6.0	-8.0	.	.
CC1SCC(NC(=O)c2ccc(Cl)cc2)CS1 (configuration not stated)	2.2	50.9*	2.3	0.8	-4.8	1.3	-0.6	0.2
O=C(COC(=O)c1ncc(Cl)c(Cl)c1Cl)NC1CCCCCC1	3.3	.	.	.	.	.	.	.
Cc1cccc(C)c1NC(=O)CSc1nnc(-c2ccoc2C)n1C	-3.0	66.7*	6.6	-4.5	0.6	-1.1	2.9	-1.7
O=[N+]([O-])c1ccc(Cl)c(/C=N/n2c(-c3ccncc3)n[nH]c2=S)c1	6.5	-8.8	-0.5	-6.5	23.1	9.7	.	.
O=C(NCc1ccc(Cl)cc1)C1CCN(c2nnc(N3CCCC3=O)s2)CC1	-4.4	.	.	.	.	.	.	.
COc1ccc(NC2=NC3(CCCCC3)N=C(N)N2)cc1	?	62.0*	15.4	6.7	-13.3	-2.1	19.1	12.8
CC(C)(C)OC(=O)N1CCC(c2c(C(=O)NCC3CCN(C4CCCC4)C3)cnn2-c2ccccc2Cl)CC1 (configuration not stated)	3.4	.	.	.	.	.	.	.
Cc1ccnc(Nc2nc(-c3ccc(O)cc3O)cs2)c1	6.1	.	.	.	.	.	.	.
COc1ccc(CCNC(=O)c2nnn(CC(=O)Nc3ccccc3C)c2N)cc1OC	1.0	55.4*	4.1	-4.0	-0.9	-0.4	-6.5	-7.1
S=C(NNc1ccnc2cc(Cl)ccc12)Nc1ccc(Cl)cc1Cl	-3.3	61.4*	25.7	3.8	-20.7	20.1	109.5*	59.8*
CC1(C)Cc2c(C#N)c(N)sc(=S)c2CO1	-0.9	72.9*	9.9	0.8	-48.0	-4.9	100.7*	68.4*
CCc1cc(=O)oc2cc(C)cc(OCC(=O)N3CCC(C(=O)NC(C)C)(c4ccccc4)CC3)c12	-1.5	.	.	.	.	.	.	.
COc1cccc(/C=C2\Oc3cc(OCC(=O)N4CCCC4)ccc3C2=O)c1OC	-3.4	.	.	.	.	.	.	.
